Results published in PMC2818319 (Bioorganic & medicinal chemistry letters, 2009).
Values belong to the compound of their own block, whether it stands above or below them.

Tests used:
integrin CD11b/CD18 = integrin CD11b/CD18 (Homo sapiens, UniProt P11215); assay: adhesion of K562 CD11b/CD18 cells to immobilized Fibrinogen; assay type: cell-based; conditions: for EC50: read-out: EC50 (Effective Concentration for 50% increase in cell adhesion), K562 CD11b/CD18 cells, ligand Fg, NB=No increase in binding of K562 CD11b/CD18 cells to ligand Fg
Outline: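 K562 cells stably transfected with wild-type integrin CD11b/CD18. Adhesion to immobilized ligand is measured in the presence of test compound. Secondary validation used two ligands, Fg and iC3b. For the analogue series, EC50 (μM) was derived from the increase in adhesion to Fg; absence of any increase was reported as no binding.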

[1] = target: recombinant αA-domain of CD11b/CD18 (Homo sapiens, UniProt P11215); assay: binding of purified recombinant αA-domain to immobilized Fg; conditions: in words
integrin CD11a/CD18 = integrin CD11a/CD18 (Homo sapiens, UniProt P20701); assay: adhesion of K562 CD11a/CD18 cells to immobilized ICAM-1; assay type: cell-based; conditions: for selectivity for integrin CD11b/CD18 over CD11a/CD18: K562 CD11b/CD18 vs K562 CD11a/CD18 cell adhesion
Outline: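 K562 cells stably transfected with wild-type integrin CD11a/CD18. Test compound obtained as pure powder and assessed for its ability to increase adhesion of these cells to immobilized ICAM-1. This is compared with adhesion of K562 CD11b/CD18 cells to judge selectivity.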

Structure (SMILES): CCOC(=O)CN1C(=O)S/C(=C\c2ccc(-c3ccccc3)o2)C1=O [compound 6]
binding of αA-domain to immobilized Fg [1]: increasing its binding to immobilized Fg | selectivity for integrin CD11b/CD18 over CD11a/CD18 (integrin CD11a/CD18): high selectivity | increase of K562 CD11a/CD18 cell adhesion to ICAM-1 (integrin CD11a/CD18; in words): no appreciable binding | ligand efficiency (BEI) (integrin CD11b/CD18): 14

Structure (SMILES): COC(=O)CN1C(=O)S/C(=C\c2ccc(-c3ccc(C(=O)O)cc3)o2)C1=O [compound 12]
EC50 (integrin CD11b/CD18): > 50 µM

Structure (SMILES): COC(=O)C(C)N1C(=O)S/C(=C\c2ccc(-c3ccc(Cl)cc3Cl)o2)C1=O (stereo not shown) [compound 13]
agonist activity in words (integrin CD11b/CD18; K562 CD11b/CD18 cell adhesion): inactive | EC50 (integrin CD11b/CD18): > 50 µM

Structure (SMILES): CCOC(=O)CN1C(=O)S/C(=C\c2ccc(-c3ccc(Cl)cc3Cl)o2)C1=O [compound 2]
selectivity for integrin CD11b/CD18 over CD11a/CD18 (integrin CD11a/CD18): two-fold higher selectivity | level of K562 CD11b/CD18 cell-adhesion in secondary assays (integrin CD11b/CD18; ligands Fg and iC3b): high levels

Structure (SMILES): CCOC(=O)CN1C(=O)S/C(=C\c2ccc(N3CCOCC3)o2)C1=O [compound 3]
EC50 (integrin CD11b/CD18): > 50 µM

Further lines, results first:

EC50 (integrin CD11b/CD18): > 50 µM
Structure (SMILES): CCOC(=O)CN1C(=O)S/C(=C\c2ccc(-c3ccc(C(=O)O)cc3C)o2)C1=O [compound 11]

EC50 (integrin CD11b/CD18): > 50 µM
Structure (SMILES): NS(=O)(=O)c1ccc(N2C(=O)S/C(=C\c3ccc(Cc4ccccc4)o3)C2=O)cc1 [compound 22]

EC50 (integrin CD11b/CD18): > 50 µM
Structure (SMILES): COC(=O)CN1C(=O)S/C(=C\c2ccc(Sc3ccccc3)o2)C1=O [compound 5]
